Here are results for five molecules from ChEMBL document CHEMBL1134494, “2-Amino-6-arylsulfonylbenzonitriles as non-nucleoside reverse transcriptase inhibitors of HIV-1” (J Med Chem, 2001).

Experiment [1] deals with HeLa. Description: Antiviral activity against K103N/V108I mutant virus in the HeLa MAGI assay. The class given is functional, cell-based, Homo sapiens. The method, boiled down:
(§1)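 Isogenic recombinant HIV-1 strains carrying the listed RT mutations were tested against the test compounds in HeLa MAGI indicator cells. Beta-galactosidase was quantified by activation of a chemiluminescent substrate 3 days after infection. IC50 was the concentration inhibiting 50% of the HIV-1-induced beta-galactosidase signal relative to untreated controls. It was determined for each recombinant virus.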

Experiment [2] has as its system HeLa. Nature of the experiment: Antiviral activity against K103N/Y181C mutant virus in the HeLa MAGI assay. The class given is functional, cell-based, Homo sapiens. The procedure, abridged:
as §1

Experiment [3] concerns HeLa. Description: Antiviral activity against P236L mutant virus in the HeLa MAGI assay. It is filed as functional, cell-based, Homo sapiens. The method, boiled down:
as §1

In experiment [4] the test system is HeLa. Description: Antiviral activity against V106A/Y181C mutant virus in the HeLa MAGI assay. It is filed as functional, cell-based, Homo sapiens. The method, boiled down:
as §1

The test system of experiment [5] is HeLa. Nature of the experiment: Antiviral activity against V108I mutant virus in the HeLa MAGI assay. The class given is functional, cell-based, Homo sapiens. The procedure, abridged:
as §1

In experiment [6] the test system is HeLa. Description: Antiviral activity against V108I/Y181C mutant virus in the HeLa MAGI assay. It is filed as functional, cell-based, Homo sapiens. The procedure, abridged: as §1
Experiment [7] deals with HeLa. Description: Antiviral activity against Y181C mutant virus in the HeLa MAGI assay. It is filed as functional, cell-based, Homo sapiens. The procedure, abridged: as §1
Experiment [8] concerns HeLa. Description: Antiviral activity against Y188C mutant virus in the HeLa MAGI assay. The class given is functional, cell-based, Homo sapiens. The method, boiled down: as §1
For experiment [9], the system named is HeLa. Description: Antiviral activity against wild-type HIV-1 in the HeLa MAGI assay. It is filed as functional, cell-based. Particulars: Homo sapiens. The procedure, abridged:
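HeLa MAGI cells were infected with isogenic recombinant HIV-1. After 3 days, β-galactosidase was quantified by chemiluminescent substrate activation. IC50 is the concentration inhibiting 50% of the HIV-1-induced β-galactosidase signal relative to untreated controls.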

Experiment [10] relates to HeLa. Nature of the experiment: Antiviral activity against E138K mutant virus in the HeLa MAGI assay. It is filed as functional, cell-based, Homo sapiens. The procedure, abridged: as §1
Experiment [11] deals with HeLa. Description: Antiviral activity against G190A mutant virus in the HeLa MAGI assay. The class given is functional, cell-based, Homo sapiens. The method, boiled down: as §1
The subject of experiment [12] is HeLa. Nature of the experiment: Antiviral activity against K103N mutant virus in the HeLa MAGI assay. The class given is functional, cell-based, Homo sapiens. The procedure, abridged:
as §1

Experiment [13] concerns HeLa. Description: Antiviral activity against K103N/L100I mutant virus in the HeLa MAGI assay. It is filed as functional, cell-based, Homo sapiens. The method, boiled down:
as §1

In experiment [14] the test system is HeLa. Description: Antiviral activity against K103N/P225H mutant virus in the HeLa MAGI assay. It is filed as functional, cell-based, Homo sapiens. The method, boiled down:
as §1

Experiment [15] has as its system Human immunodeficiency virus 1. Description: Antiviral activity against HIV-1 infected human MT-4 cells. It is filed as functional, organism-based. The note with it: Human immunodeficiency virus 1, MT4. The procedure, abridged:
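HTLV-1-transformed MT4 cells were infected with HIV-1 strain 3B at 100× the amount giving a 50% drop in cell growth. They were cultured 5 days with a range of compound concentrations. IC50 is the concentration restoring 50% of infected-cell growth (cytopathic effect) relative to uninfected MT4 controls.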

The subject of a further experiment is MT4. Nature of the experiment: Cell culture cytotoxicity against MT-4 cells. The class given is functional, cell-based. The note with it: Homo sapiens. The method, boiled down:
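MT4 cells were exposed to compound in parallel with the 5-day HIV-1 strain 3B cytopathic-effect assay. Compound-induced cytotoxicity is reported as the cell culture cytotoxicity IC50 (CCIC50).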

Experiment [16] has as its target Human immunodeficiency virus type 1 reverse transcriptase (Human immunodeficiency virus 1, UniProt Q72547). Nature of the experiment: Inhibitory activity against HIV-1 reverse transcriptase. The method, boiled down:
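Recombinant HIV RT at 1 nM was combined with 40 nM Eu-chelate-labeled biotinylated DNA primer/RNA template and 100 nM Cy5-dUTP. Reactions were started with enzyme.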

For experiment [17], the system named is HeLa. Description: Antiviral activity against V106A mutant virus in the HeLa MAGI assay. The class given is functional, cell-based, Homo sapiens. The method, boiled down: as §1

Each structure is given as a SMILES string.

On to `N#Cc1c(N)cccc1S(=O)(=O)c1cccc2ccccc12`, for which the IC50 was 3500 nM in the experiment with HeLa [1]; above 50000 nM in the experiment with HeLa [2]; 2 nM in the experiment with HeLa [3]; 230 nM in the experiment with HeLa [4]; 30 nM in the experiment with HeLa [5]; 66000 nM in the experiment with HeLa [6]. Also, the IC50 in the experiment on HeLa [7] stood at 29000 nM; with HeLa [8], 180 nM; in the experiment with HeLa [9] it was 14 nM; in the experiment on HeLa [10], 68 nM; in the experiment with HeLa [11], 200 nM; with HeLa [12] it was 2300 nM. Further, the IC50 is 1700 nM with HeLa [13]; 2800 nM with HeLa [14]; 3320 nM in [15]; above 200000 nM in the experiment on MT4; 1000 nM in experiment [16]; 5.4 nM in the experiment on HeLa [17].

Take `COc1cc(C(F)(F)F)cc(S(=O)(=O)c2cccc(N)c2C#N)c1`: the concentration for half-maximal inhibition (IC50) in the experiment on HeLa [1] is 10000 nM; with HeLa [2], above 50000 nM; in the experiment on HeLa [3] it was 7 nM; in the experiment with HeLa [4], 2100 nM; in the experiment with HeLa [5], 120 nM; in the experiment on HeLa [6] it was 36000 nM. Further, the IC50 in the experiment with HeLa [7] was 36000 nM; in the experiment on HeLa [8], 400 nM; in the experiment with HeLa [9], 63 nM; in the experiment with HeLa [10], 80 nM; with HeLa [11], 660 nM; with HeLa [12], 10500 nM. Further, the IC50 in the experiment with HeLa [13] worked out at 5000 nM; with HeLa [14], 5500 nM; in experiment [15] it was 90 nM; in the experiment on MT4, 164000 nM; in experiment [16], 40 nM; in the experiment on HeLa [17], 13 nM.

As to `COc1cc(C)cc(S(=O)(=O)c2cccc(N)c2C#N)c1`, the half-inhibitory concentration (IC50) with HeLa [1] was 16000 nM; in the experiment with HeLa [2], above 50000 nM; in the experiment on HeLa [3], 8 nM; in the experiment with HeLa [4] it was 420 nM; with HeLa [5] it was 29 nM; in the experiment with HeLa [6], 14000 nM. Moreover, the IC50 in the experiment on HeLa [7] worked out at 13000 nM; with HeLa [8], 300 nM; with HeLa [9], 14 nM; in the experiment on HeLa [10], 29 nM; in the experiment on HeLa [11] it was 87 nM; with HeLa [12], 1800 nM. In addition, the IC50 in the experiment on HeLa [13] was 19000 nM; in the experiment with HeLa [14], 7800 nM; in experiment [15], 50 nM; in the experiment with MT4, 94000 nM; in [16], 10 nM; in the experiment on HeLa [17], 2.9 nM.

Regarding `Cc1cc(Br)cc(S(=O)(=O)c2cccc(N)c2C#N)c1`, the half-maximal inhibitory concentration (IC50) was 15000 nM in the experiment on HeLa [1]; above 50000 nM with HeLa [2]; 11 nM in the experiment on HeLa [3]; 77 nM with HeLa [4]; 11 nM in the experiment with HeLa [5]; 18000 nM in the experiment on HeLa [6]. Further, the half-inhibitory concentration (IC50) in the experiment on HeLa [7] was 10000 nM; with HeLa [8], 1700 nM; in the experiment with HeLa [9] it was 9 nM; with HeLa [10] it was 15 nM; in the experiment with HeLa [11], 31 nM; in the experiment with HeLa [12], 970 nM. The half-inhibitory concentration (IC50) in the experiment on HeLa [13] was 16000 nM; with HeLa [14], 13000 nM; in experiment [15], 20 nM; with MT4, 133000 nM; in experiment [16], 3 nM; with HeLa [17], 1.5 nM.

As to `N#Cc1c(N)cccc1S(=O)(=O)c1cc(Cl)cc(Cl)c1`, the half-maximal inhibitory concentration (IC50) in the experiment on HeLa [1] was 4000 nM; in the experiment with HeLa [2], above 50000 nM; with HeLa [3] it was 2.5 nM; in the experiment on HeLa [4] it was 1800 nM; in the experiment with HeLa [5], 47 nM; with HeLa [6], 58000 nM. The half-inhibitory concentration (IC50) in the experiment with HeLa [7] came to 50000 nM; in the experiment on HeLa [8] it was 140 nM; in the experiment on HeLa [9], 37 nM; with HeLa [10], 85 nM; in the experiment with HeLa [11], 84 nM; in the experiment with HeLa [12], 8300 nM. The half-inhibitory concentration (IC50) in the experiment on HeLa [13] is 5500 nM; in the experiment on HeLa [14] it was 3800 nM; in experiment [15], 70 nM; in the experiment on MT4, above 200000 nM; in [16], 30 nM; with HeLa [17], 6.2 nM.
